Experiments:
[1] = ref Fitzpatrick et al., 2004; cited from earlier work
recombinant human CYP3A5 = recombinant human CYP3A5 (Homo sapiens, UniProt P20815); assay: DB289 consumption by recombinant CYP3A5; format: in vitro ADME; conditions: 3.0 μM DB289, 50 pmol/ml P450, 15 min
Method in brief: (§1)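 Baculovirus-insect-cell Supersomes coexpressing human P450 with NADPH-P450 reductase; the CYP2E1 enzyme also had cytochrome b5. 3.0 μM substrate, 50 pmol/ml P450 (100 pmol/ml for CYP2C8 and CYP2C9), in 100 mM phosphate pH 7.4 with 3.3 mM MgCl2 and 1 mM NADPH, 37°C, 15 min. Quenched in ice-cold acidified acetonitrile with deuterated internal standard, then LC/MS/MS. Percent consumed relative to 0 min; control Supersomes; duplicates.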

[2] = oral; ref Yeates, 2003; cited from earlier work
[3] = biological target: recombinant human CYP2C18 (Homo sapiens, UniProt P33260); assay: DB289 consumption by recombinant CYP2C18; format: in vitro ADME; conditions: 3.0 μM DB289, 50 pmol/ml P450, 15 min
CYP2C9 = CYP2C9 (Homo sapiens, UniProt P11712); assay: Inhibition of P450 activities by DB289: diclofenac 4′-hydroxylation; format: in vitro ADME; conditions: 3.0 μM DB289, pooled HLMs 0.25 mg/ml
Method in brief: (§2)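 Test compound (3.0 μM) was preincubated 0 and 15 min with pooled microsomes (0.25 mg/ml) and 2 mM NADPH (final concentrations). A P450-selective marker substrate was then added and marker activity measured. Reference selective chemical inhibitors were run for comparison (none for CYP4A11). Solvent-only controls.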

recombinant CYP4F3B = biological target: T1, recombinant CYP4F3B (Homo sapiens, UniProt Q08477); assay: DB289 consumption by recombinant CYP4F3B; format: in vitro ADME; conditions: 3.0 μM DB289, 50 pmol/ml P450, 15 min
T1 sequence (Q08477 1-520 isoform Q08477-2): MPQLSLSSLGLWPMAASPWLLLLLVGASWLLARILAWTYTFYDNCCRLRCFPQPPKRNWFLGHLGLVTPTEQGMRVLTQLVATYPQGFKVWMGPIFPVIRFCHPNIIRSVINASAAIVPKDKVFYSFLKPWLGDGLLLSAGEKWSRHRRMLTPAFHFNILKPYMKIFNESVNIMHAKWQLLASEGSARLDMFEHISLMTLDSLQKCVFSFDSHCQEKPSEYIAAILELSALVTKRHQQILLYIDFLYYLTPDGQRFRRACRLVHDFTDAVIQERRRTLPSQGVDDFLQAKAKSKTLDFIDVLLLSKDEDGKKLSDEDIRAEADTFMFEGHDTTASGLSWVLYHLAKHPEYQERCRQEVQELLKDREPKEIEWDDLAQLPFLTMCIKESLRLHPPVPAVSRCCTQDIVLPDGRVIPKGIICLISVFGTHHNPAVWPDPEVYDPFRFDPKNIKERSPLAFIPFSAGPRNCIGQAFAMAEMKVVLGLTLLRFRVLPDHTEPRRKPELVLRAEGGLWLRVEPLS
Method in brief: (§3)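 A second recombinant panel (Supersomes; the CYP2J2, CYP3A7 and CYP4F forms coexpressed with reductase and cytochrome b5). Each enzyme was incubated alone with 3.0 μM substrate and NADPH in pH 7.4 phosphate/MgCl2 at 37°C for 15 min. Acetonitrile quench with internal standard, centrifugation, LC/MS/MS. Percent consumed normalised to 0 min. Control Supersomes; means of duplicates.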

CYP2C19 = CYP2C19 (Homo sapiens, UniProt P33261); assay: Inhibition of P450 activities by DB289: S-mephenytoin 4′-hydroxylation; format: in vitro ADME; conditions: 3.0 μM DB289, pooled HLMs 0.25 mg/ml
Method in brief: as §2

[4] = biological target: recombinant human CYP4F12 (Homo sapiens, UniProt Q9HCS2); assay: DB289 consumption by recombinant CYP4F12; format: in vitro ADME; conditions: 3.0 μM DB289, 50 pmol/ml P450, 15 min
Method in brief: as §3

CYP2D6 [5] = biological target: T2, CYP2D6 (Homo sapiens, UniProt P10635); assay: Inhibition of P450 activities by DB289: debrisoquine 4-hydroxylation; format: in vitro ADME; conditions: 3.0 μM DB289, pooled HLMs 0.25 mg/ml
Method in brief: as §2

recombinant human CYP3A4 = recombinant human CYP3A4 (Homo sapiens, UniProt P08684); assay: DB289 consumption by recombinant CYP3A4; format: in vitro ADME; conditions: 3.0 μM DB289, 50 pmol/ml P450, 15 min
Method in brief: as §1

recombinant human CYP1A2 = recombinant human CYP1A2 (Homo sapiens, UniProt P05177); assay: Kinetics of M1 formation by recombinant CYP1A2; format: in vitro ADME
Method in brief: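 Recombinant P450 (10–50 pmol/ml) with substrate from 0.05 μM upward, under initial-rate conditions (<20% consumption). 250 μl at 37°C, started with NADPH after 5 min equilibration. Run times: 2 min for CYP1A1/1A2; 5 min for CYP1B1, 2J2 and 4F2; 15 min for CYP2C8, 4F3B and 4F12. M1 measured by LC/MS/MS. Mean of duplicates fitted to Michaelis-Menten; CLint = Vmax/Km.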

CYP2A6 = CYP2A6 (Homo sapiens, UniProt P11509); assay: Inhibition of P450 activities by DB289: coumarin 7-hydroxylation; format: in vitro ADME; conditions: 3.0 μM DB289, pooled HLMs 0.25 mg/ml
Method in brief: as §2

recombinant CYP4F2 = biological target: T3, recombinant CYP4F2 (Homo sapiens, UniProt P78329); assay: DB289 consumption by recombinant CYP4F2; format: in vitro ADME; conditions: 3.0 μM DB289, 50 pmol/ml P450, 15 min
T3 sequence (P78329 5-520): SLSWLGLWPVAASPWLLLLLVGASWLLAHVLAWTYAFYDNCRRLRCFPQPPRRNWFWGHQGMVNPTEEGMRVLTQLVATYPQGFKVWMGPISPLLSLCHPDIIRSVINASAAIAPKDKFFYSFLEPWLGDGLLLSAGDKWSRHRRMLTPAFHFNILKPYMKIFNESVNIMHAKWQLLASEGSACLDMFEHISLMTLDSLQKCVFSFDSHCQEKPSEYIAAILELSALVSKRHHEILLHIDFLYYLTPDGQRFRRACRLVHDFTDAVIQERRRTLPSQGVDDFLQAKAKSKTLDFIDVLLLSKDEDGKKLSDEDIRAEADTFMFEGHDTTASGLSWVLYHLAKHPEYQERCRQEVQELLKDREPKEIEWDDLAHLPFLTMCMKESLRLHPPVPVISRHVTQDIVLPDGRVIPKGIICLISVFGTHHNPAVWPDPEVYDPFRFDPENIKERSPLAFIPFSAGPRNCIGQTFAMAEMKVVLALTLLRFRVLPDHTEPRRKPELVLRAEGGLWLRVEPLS
Method in brief: as §3

recombinant human CYP2B6 = recombinant human CYP2B6 (Homo sapiens, UniProt P20813); assay: DB289 consumption by recombinant CYP2B6; format: in vitro ADME; conditions: 3.0 μM DB289, 50 pmol/ml P450, 15 min
Method in brief: as §1

[6] = biological target: recombinant human CYP4F3A (Homo sapiens, UniProt Q08477); assay: DB289 consumption by recombinant CYP4F3A; format: in vitro ADME; conditions: 3.0 μM DB289, up to 120 min
CYP2D6 [7] = biological target: T2, CYP2D6; assay: DB289 consumption by recombinant CYP2D6; format: in vitro ADME; conditions: 3.0 μM DB289, 50 pmol/ml P450, 15 min
Method in brief: as §1

recombinant human CYP2C8 = recombinant human CYP2C8 (Homo sapiens, UniProt P10632); assay: DB289 consumption by recombinant CYP2C8; format: in vitro ADME; conditions: 3.0 μM DB289, 100 pmol/ml P450, 15 min
Method in brief: as §1

T2 sequence (P10635 whole entry): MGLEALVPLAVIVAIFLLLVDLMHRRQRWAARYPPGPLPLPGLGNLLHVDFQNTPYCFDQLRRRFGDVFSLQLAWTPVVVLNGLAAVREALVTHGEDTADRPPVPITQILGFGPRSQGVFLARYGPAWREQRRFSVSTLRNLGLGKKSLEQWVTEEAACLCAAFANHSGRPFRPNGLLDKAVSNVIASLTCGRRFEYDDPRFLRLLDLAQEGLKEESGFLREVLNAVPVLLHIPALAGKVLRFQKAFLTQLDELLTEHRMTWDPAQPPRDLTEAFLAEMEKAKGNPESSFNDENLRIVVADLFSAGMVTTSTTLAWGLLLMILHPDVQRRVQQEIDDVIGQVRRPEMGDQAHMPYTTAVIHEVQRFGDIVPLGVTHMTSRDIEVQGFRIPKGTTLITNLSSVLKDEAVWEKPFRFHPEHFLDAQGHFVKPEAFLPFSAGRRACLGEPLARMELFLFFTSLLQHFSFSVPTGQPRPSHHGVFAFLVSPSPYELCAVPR
Chain of recombinant human CYP2C8 (P10632 whole entry): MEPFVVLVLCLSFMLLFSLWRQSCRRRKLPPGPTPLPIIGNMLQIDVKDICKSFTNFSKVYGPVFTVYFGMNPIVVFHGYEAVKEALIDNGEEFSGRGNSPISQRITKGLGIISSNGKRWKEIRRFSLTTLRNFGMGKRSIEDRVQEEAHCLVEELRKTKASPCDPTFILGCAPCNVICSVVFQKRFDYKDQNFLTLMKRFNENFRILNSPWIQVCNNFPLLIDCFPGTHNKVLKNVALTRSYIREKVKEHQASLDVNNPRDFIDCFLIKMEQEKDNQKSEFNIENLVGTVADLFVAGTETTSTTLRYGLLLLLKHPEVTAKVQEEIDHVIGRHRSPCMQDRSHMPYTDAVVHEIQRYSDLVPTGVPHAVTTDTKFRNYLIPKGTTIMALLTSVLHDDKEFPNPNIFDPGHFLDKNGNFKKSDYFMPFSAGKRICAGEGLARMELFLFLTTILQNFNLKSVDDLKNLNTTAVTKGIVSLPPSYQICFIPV
Chain of recombinant human CYP4F12 (Q9HCS2 whole entry): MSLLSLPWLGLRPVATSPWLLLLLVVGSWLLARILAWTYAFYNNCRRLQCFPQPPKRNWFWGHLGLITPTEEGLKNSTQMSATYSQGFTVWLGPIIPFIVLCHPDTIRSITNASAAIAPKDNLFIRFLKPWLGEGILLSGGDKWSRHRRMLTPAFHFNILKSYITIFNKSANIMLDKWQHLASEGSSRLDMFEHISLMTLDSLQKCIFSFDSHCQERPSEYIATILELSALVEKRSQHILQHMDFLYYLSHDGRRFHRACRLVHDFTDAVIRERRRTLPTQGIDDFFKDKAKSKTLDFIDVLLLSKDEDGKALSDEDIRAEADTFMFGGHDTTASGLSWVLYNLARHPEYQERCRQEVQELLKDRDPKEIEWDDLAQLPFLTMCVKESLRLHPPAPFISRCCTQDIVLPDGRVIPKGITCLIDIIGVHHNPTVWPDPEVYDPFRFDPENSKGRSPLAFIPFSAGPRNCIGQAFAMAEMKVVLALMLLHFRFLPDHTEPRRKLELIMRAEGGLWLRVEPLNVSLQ
Chain of CYP2C19 (P33261 whole entry): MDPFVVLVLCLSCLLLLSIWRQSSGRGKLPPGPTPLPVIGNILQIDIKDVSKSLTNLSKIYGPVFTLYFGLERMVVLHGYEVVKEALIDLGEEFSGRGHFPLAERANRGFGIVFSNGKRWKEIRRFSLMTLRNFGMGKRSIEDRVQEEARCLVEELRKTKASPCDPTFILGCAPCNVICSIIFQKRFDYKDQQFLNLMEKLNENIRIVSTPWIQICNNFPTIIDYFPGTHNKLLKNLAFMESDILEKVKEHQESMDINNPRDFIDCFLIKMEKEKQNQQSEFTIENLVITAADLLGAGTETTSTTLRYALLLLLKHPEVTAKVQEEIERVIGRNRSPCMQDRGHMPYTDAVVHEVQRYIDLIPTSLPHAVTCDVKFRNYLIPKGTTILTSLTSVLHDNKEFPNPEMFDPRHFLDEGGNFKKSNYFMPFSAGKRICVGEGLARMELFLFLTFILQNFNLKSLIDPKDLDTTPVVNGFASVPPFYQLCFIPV
Chain of recombinant human CYP3A5 (P20815 whole entry): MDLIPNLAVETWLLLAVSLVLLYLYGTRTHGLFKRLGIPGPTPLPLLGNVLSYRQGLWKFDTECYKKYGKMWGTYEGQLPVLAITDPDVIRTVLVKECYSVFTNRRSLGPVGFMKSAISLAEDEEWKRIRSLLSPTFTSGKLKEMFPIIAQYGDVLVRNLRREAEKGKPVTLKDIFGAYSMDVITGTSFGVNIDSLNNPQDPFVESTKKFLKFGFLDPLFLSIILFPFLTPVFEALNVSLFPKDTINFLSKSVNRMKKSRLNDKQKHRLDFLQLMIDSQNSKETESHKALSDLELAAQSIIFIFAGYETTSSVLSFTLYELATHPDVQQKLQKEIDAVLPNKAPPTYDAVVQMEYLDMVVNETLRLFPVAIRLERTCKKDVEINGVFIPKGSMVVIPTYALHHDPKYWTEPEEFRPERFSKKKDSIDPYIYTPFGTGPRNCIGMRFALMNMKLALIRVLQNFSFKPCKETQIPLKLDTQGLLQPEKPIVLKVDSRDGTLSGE
Chain of CYP2C9 (P11712 whole entry): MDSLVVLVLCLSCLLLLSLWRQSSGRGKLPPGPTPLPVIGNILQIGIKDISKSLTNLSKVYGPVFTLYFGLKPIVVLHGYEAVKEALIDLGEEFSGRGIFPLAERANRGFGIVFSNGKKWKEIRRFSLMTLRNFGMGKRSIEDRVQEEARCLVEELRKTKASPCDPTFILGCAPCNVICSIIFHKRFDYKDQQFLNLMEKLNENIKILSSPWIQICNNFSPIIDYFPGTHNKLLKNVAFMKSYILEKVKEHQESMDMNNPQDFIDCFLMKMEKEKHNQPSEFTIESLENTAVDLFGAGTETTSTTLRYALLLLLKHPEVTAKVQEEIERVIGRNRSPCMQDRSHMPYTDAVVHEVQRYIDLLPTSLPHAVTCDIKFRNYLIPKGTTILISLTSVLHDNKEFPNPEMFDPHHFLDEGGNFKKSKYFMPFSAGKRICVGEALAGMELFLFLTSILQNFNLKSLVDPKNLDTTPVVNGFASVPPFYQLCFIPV
Chain of recombinant human CYP4F3A (Q08477 whole entry): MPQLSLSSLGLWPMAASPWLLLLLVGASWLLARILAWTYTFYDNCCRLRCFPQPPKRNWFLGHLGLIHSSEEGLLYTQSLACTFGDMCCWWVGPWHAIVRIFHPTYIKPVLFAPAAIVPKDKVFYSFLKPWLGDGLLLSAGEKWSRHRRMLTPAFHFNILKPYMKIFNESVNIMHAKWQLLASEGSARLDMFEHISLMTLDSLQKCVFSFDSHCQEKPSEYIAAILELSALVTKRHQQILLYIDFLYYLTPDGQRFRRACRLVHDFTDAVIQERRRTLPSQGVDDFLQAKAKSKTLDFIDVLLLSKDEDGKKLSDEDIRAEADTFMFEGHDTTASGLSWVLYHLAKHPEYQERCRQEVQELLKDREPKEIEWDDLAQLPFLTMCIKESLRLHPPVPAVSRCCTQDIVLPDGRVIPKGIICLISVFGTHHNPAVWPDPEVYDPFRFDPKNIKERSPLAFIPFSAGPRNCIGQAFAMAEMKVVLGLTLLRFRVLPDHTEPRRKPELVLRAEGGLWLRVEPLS
Chain of recombinant human CYP2B6 (P20813 whole entry): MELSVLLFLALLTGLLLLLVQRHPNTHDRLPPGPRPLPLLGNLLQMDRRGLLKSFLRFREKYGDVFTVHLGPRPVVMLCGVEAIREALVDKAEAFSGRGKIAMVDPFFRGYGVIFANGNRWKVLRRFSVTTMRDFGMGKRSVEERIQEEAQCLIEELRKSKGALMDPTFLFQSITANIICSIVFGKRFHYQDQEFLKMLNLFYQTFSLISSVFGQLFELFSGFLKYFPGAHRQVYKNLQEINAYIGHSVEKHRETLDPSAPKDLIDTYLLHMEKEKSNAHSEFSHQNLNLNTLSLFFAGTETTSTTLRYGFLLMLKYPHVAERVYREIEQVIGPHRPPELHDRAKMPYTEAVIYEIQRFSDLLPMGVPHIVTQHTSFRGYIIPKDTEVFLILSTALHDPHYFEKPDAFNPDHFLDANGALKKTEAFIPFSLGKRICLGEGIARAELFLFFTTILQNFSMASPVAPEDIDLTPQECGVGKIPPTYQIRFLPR
Chain of recombinant human CYP2C18 (P33260 26-490): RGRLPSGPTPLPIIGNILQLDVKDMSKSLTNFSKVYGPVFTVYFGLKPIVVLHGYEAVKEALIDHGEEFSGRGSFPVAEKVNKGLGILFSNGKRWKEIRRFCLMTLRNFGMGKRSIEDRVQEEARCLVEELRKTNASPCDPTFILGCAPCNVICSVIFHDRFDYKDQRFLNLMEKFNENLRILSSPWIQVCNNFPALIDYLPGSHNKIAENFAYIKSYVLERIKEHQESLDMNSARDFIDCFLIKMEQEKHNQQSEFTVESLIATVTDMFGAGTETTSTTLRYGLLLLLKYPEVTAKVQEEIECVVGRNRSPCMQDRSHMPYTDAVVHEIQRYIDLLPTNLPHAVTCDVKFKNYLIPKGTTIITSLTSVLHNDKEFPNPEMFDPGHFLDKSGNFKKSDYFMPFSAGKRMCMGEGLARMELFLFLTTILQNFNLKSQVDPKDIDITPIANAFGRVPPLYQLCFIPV
Chain of CYP2A6 (P11509 whole entry): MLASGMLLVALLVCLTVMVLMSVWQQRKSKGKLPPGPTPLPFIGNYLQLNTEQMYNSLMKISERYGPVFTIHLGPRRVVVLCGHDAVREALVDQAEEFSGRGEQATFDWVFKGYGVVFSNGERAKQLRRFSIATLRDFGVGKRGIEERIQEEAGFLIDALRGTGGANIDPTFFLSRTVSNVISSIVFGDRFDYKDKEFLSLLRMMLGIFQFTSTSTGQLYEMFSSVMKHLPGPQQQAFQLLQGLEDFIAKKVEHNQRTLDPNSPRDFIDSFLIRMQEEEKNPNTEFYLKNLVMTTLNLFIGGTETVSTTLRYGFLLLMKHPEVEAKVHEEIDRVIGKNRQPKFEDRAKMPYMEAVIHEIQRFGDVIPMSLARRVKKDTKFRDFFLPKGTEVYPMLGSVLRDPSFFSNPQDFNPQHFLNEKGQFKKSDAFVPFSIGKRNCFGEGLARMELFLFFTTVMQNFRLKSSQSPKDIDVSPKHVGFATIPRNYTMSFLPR

percentage of substrate consumed (recombinant human CYP3A5): 8% | percentage of substrate consumed [3]: less than 5% | inhibition of CYP2C9 activity (CYP2C9): 20−25% | percentage of substrate consumed (recombinant CYP4F3B): 40% | inhibition of CYP2C19 activity (CYP2C19): minimal to no inhibition | percentage of substrate consumed [4]: 10% | inhibition of CYP2D6 activity (CYP2D6 [5]): minimal to no inhibition | percentage of substrate consumed (recombinant human CYP3A4): 18% | efficiency of CYP1A2 relative to CYP3A4, 2D6, 2E1, or 3A5 (intrinsic or maximal clearance) (recombinant human CYP1A2): ≥ 300 fold | inhibition of CYP2A6 activity (CYP2A6): minimal to no inhibition | percentage of substrate consumed (recombinant CYP4F2): 98% | percentage of substrate consumed (recombinant human CYP2B6): less than 5% | DB289 consumption [6]: little DB289 consumption | percentage of substrate consumed (CYP2D6 [7]): 9% | percentage of substrate consumed (recombinant human CYP2C8): 5%
Structure (SMILES): CON=C(N)c1ccc(-c2ccc(-c3ccc(C(N)=NOC)cc3)o2)cc1 [DB289, 2,5-bis(4-amidinophenyl)furan-bis-O-methylamidoxime]
plasma protein binding [1]: high plasma protein-binding | tolerability [2]: well tolerated, with no serious side effects

— article PMC2077835 (Drug metabolism and disposition: the biological fate of …, 2006)
